According to ChEMBL document CHEMBL1145397, “Structure-activity relationships of a series of analogs of the endozepine octadecaneuropeptide (ODN(11)(-)(18)) on neurosteroid biosynthesis by hypothalamic explants” (2007):
Calls of active or inactive are those of the source. No cut-off for these calls is given here.

How the values were obtained:
Hypothalamus [1] = assay: Effect on neurosteroid biosynthesis assessed as conversion of [3H]pregnenolone to 17-Hydroxypregnenolone in frog hyphalamic explats at 1 uM after 2 hrs relative to control; type: functional, Pelophylax lessonae
Summary of the method: (§1)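 Frog hypothalamic explants, preincubated 15 min in HEPES/bicarbonate Ringer's (glucose, BSA, 95% O2/5% CO2, pH 7.4), then incubated 2 h at 24 °C with 10^-6 M [3H]pregnenolone in 4% propylene glycol, with or without peptide. Reaction stopped with trichloroacetic acid; steroids extracted in dichloromethane and resolved by RP-HPLC radioactivity profiles. Values are % of steroid formed without peptide, mean ± SEM of independent experiments.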

Hypothalamus [2] = assay: Effect on neurosteroid biosynthesis assessed as conversion of [3H]pregnenolone to progesterone in frog hyphalamic explats at 1 uM after 2 hrs relative control; type: functional, Pelophylax lessonae; summary of the method: as §1
Hypothalamus [3] = assay: Effect on neurosteroid biosynthesis assessed as conversion of [3H]pregnenolone to 17-Hydroxypregnenolone in frog hyphalamic explats at 10 uM after 2 hrs relative to control; type: functional, Pelophylax lessonae; summary of the method: as §1
Hypothalamus [4] = assay: Effect on neurosteroid biosynthesis assessed as conversion of [3H]pregnenolone to progesterone in frog hyphalamic explats at 10 uM after 2 hrs relative control; type: functional, Pelophylax lessonae; summary of the method: as §1
Hypothalamus [5] = assay: Effect on neurosteroid biosynthesis in frog hyphalamic explats at 1 uM after 2 hrs in presence of CBR antagonist flumazenil; type: functional, tissue-based; details: Pelophylax lessonae; summary of the method: as §1

Question: With `CC(C)C[C@@H]1NC(=O)CNC(=O)[C@@H]2CCCN2C(=O)[C@H](CCCNC(=N)N)NC(=O)[C@H](CCCCN)NC(=O)[C@H](CC(C)C)NC(=O)[C@H](CC(=O)O)NC(=O)[C@H](CC(C)C)NC1=O` as the molecule, how does the Activity (Hypothalamus [1]) read?
Answer: 246.9%

Question: What about the Activity (Hypothalamus [2]) of the same molecule?
Answer: 271.9%

Question: Which results are given for `CC(C)C[C@@H]1NC(=O)CNC(=O)[C@@H]2CCCN2C(=O)[C@H](CCCNC(=N)N)NC(=O)[C@H](CCCCN)NC(=O)[C@H](CC(C)C)NC(=O)[C@H](CC(=O)O)NC(=O)[C@@H](CC(C)C)NC1=O`?
Answer: Activity (Hypothalamus [3]): 99.9%; Activity (Hypothalamus [4]): 99.7%

Question: Which Activity (Hypothalamus [5]) does the source give for `CC(C)C[C@@H]1NC(=O)CNC(=O)[C@H]2CCCN2C(=O)[C@H](CCCNC(=N)N)NC(=O)[C@H](CCCCN)NC(=O)[C@H](CC(C)C)NC(=O)[C@H](CC(=O)O)NC(=O)[C@@H](CC(C)C)NC1=O` here?
Answer: inactive

Question: With H-APGLLDLK-OH [APGLLDLK] as the molecule, how does the Activity (Hypothalamus [1]) read?
Answer: 402.7%

Question: And the Activity (Hypothalamus [2])?
Answer: 276.5%

Question: How did the Activity (Hypothalamus [1]) turn out when H-GLLDL-OH was run?
Answer: 98.9%

Question: What about the Activity (Hypothalamus [2]) of the same molecule?
Answer: 116.5%

Question: With H-GLLDLK-OH as the molecule, how does the Activity (Hypothalamus [1]) read?
Answer: 366.6%

Question: And the Activity (Hypothalamus [2])?
Answer: 266.6%

Question: For H-LLDLK-OH, which Activity (Hypothalamus [1]) is on record?
Answer: 103.6%

Question: What about the Activity (Hypothalamus [2]) of the same molecule?
Answer: 103.8%

Question: How did the Activity (Hypothalamus [1]) turn out when H-PGLLD-OH was run?
Answer: 101.3%

Question: And the Activity (Hypothalamus [2])?
Answer: 101.4%

Question: Which results are given for H-PGLLDL-OH?
Answer: Activity (Hypothalamus [1]): 117.5%; Activity (Hypothalamus [2]): 137%

Question: H-PGLLDLK-OH [PGLLDLK] was tested. Which Activity (Hypothalamus [1]) did it give?
Answer: 400.2%

Question: What about the Activity (Hypothalamus [2]) of the same molecule?
Answer: 282.1%

Question: Which results are given for “H-QATVGDVNTDRPGLLDLK-OH [QATVGDVNTDRPGLLDLK]”?
Answer: Activity (Hypothalamus [1]): 465.3%; Activity (Hypothalamus [2]): 382.7%

Question: What does the source list for H-RAGLLDLK-OH?
Answer: Activity (Hypothalamus [1]): 405%; Activity (Hypothalamus [2]): 265.2%

Question: What does the source list for H-RPALLDLK-OH?
Answer: Activity (Hypothalamus [1]): 126%; Activity (Hypothalamus [2]): 99%

Question: Which Activity (Hypothalamus [1]) does the source give for H-RPGALDLK-OH here?
Answer: 97.1%

Question: What about the Activity (Hypothalamus [2]) of the same molecule?
Answer: 104.7%

Question: How did the Activity (Hypothalamus [1]) turn out when H-RPGLADLK-OH was run?
Answer: 92.8%

Question: What about the Activity (Hypothalamus [2]) of the same molecule?
Answer: 108.5%

Question: Which results are given for H-RPGLL-OH?
Answer: Activity (Hypothalamus [1]): 97.1%; Activity (Hypothalamus [2]): 99.6%

Question: Which Activity (Hypothalamus [1]) does the source give for H-RPGLLALK-OH here?
Answer: 103.6%

Question: And the Activity (Hypothalamus [2])?
Answer: 100.4%

Question: What does the source list for H-RPGLLD-OH?
Answer: Activity (Hypothalamus [1]): 98.2%; Activity (Hypothalamus [2]): 98.6%

Question: Which results are given for H-RPGLLDAK-OH?
Answer: Activity (Hypothalamus [1]): 99.5%; Activity (Hypothalamus [2]): 103.2%

Question: Which results are given for H-RPGLLDL-OH?
Answer: Activity (Hypothalamus [1]): 131.5%; Activity (Hypothalamus [2]): 136.6%

Question: H-RPGLLDLA-OH was tested. Which Activity (Hypothalamus [1]) did it give?
Answer: 126%

Question: What about the Activity (Hypothalamus [2]) of the same molecule?
Answer: 137%

Question: How did the Activity (Hypothalamus [1]) turn out when H-RPGLLDLK-OH was run?
Answer: 410.5%

Question: What about the Activity (Hypothalamus [2]) of the same molecule?
Answer: 281.7%

Question: What about the Activity (Hypothalamus [5]) of the same molecule?
Answer: inactive
